Experimental data from ChEMBL document CHEMBL1255408, “Roles of calcineurin and Crz1 in antifungal susceptibility and virulence of Candida glabrata” (2010).
Values after ≈ are worked out from the molar mass of the structure shown. Active and inactive are the calls of the source. The rule behind the calls is not given here. Starred links: 1 amine or outer side, 2 acyl side, 3 side chain; linkers in the order of their positions; H or OH if unused. Positions of bridges follow the written chain, without caps; N, C: chain ends. Non-standard residues stand in square brackets, D forms with d. Residues, ends and D or L forms follow the SMILES beside them. *: point of attachment. hTyr(3S-OH,4S-OH,3'-OSO3H) = N[C@H](C(=O)O)[C@H](O)[C@@H](O)c1ccc(O)c(OS(=O)(=O)O)c1; Orn(4R-OH,5R-OH) = O=C([C@H](C[C@@H](O)[C@@H](O)N[*:3])N[*:1])[*:2]; Pro(3S-OH,4S-Me) = C[C@H]1CN[C@H](C(=O)O)[C@H]1O; X1 = CCCCCOc1ccc(-c2cc(-c3ccc(C(=O)*)cc3)no2)cc1; Gln(3R-OH) = NC(=O)C[C@@H](O)[C@H](N)C(=O)O; Hyp = O=C(O)[C@@H]1C[C@@H](O)CN1

Key:
Nakaseomyces glabratus [1] = assay: Antimicrobial activity against Candida glabrata TG172 containing deltacrz1 mutant at 1 mg/ml after 48 hrs; assay type: functional, organism-based
Summary of the method: (§1)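 Spot assay: serial 10-fold dilutions of log-phase cells spotted on minimal-medium plates containing micafungin, Congo red or calcofluor white. Plates incubated 48 h at 30°C; each test repeated at least three times.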

Nakaseomyces glabratus [2] = assay: Antimicrobial activity against Candida glabrata TG162 containing calcineurin deltacnb1 mutant at 1 mg/ml after 48 hrs; assay type: functional, organism-based; summary of the method: as §1
Nakaseomyces glabratus [3] = assay: Antimicrobial activity against Candida glabrata TG172 containing deltacrz1 mutant at 0.8 mg/ml after 48 hrs; assay type: functional, organism-based; summary of the method: as §1
Nakaseomyces glabratus [4] = assay: Antimicrobial activity against Candida glabrata TG162 containing calcineurin deltacnb1 mutant at 0.8 mg/ml after 48 hrs; assay type: functional, organism-based; summary of the method: as §1
Nakaseomyces glabratus [5] = assay: Fungicidal activity against deltacrz1 mutant containing Candida glabrata TG173 complemented with CRZ1 gene at 0.03 ug/ml after 24 hrs by colorimetric microdilution method; assay type: functional, organism-based
Summary of the method: (§2)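 Log-phase cells at 2.5 × 10^3 CFU/ml in minimal medium, with or without micafungin (dissolved in distilled water). OD600 read after 24 h. Percent absorbance at 0.03 μg/ml relative to drug-free culture; mean and SD of three independent experiments.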

Nakaseomyces glabratus [6] = assay: Fungicidal activity against Candida glabrata TG172 containing deltacrz1 mutant at 0.03 ug/ml after 24 hrs by colorimetric microdilution method; assay type: functional, organism-based; summary of the method: as §2
Nakaseomyces glabratus [7] = assay: Fungicidal activity against calcineurin deltacnb1 mutant containing Candida glabrata TG163 complemented with CNB1 gene at 0.03 ug/ml after 24 hrs by colorimetric microdilution method; assay type: functional, organism-based; summary of the method: as §2
Nakaseomyces glabratus [8] = assay: Fungistatic activity against wild type Candida glabrata TG11 at 0.03 ug/ml after 24 hrs by colorimetric microdilution method; assay type: functional, organism-based
Nakaseomyces glabratus [9] = assay: Fungicidal activity against Candida glabrata TG162 containing calcineurin deltacnb1 mutant at 0.03 ug/ml after 24 hrs by colorimetric microdilution method; assay type: functional, organism-based; summary of the method: as §2
Nakaseomyces glabratus [10] = assay: Antimicrobial activity against deltacrz1 mutant containing Candida glabrata TG173 complemented with CRZ1 gene by colorimetric microdilution method; assay type: functional
Summary of the method: (§3)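 MIC by commercially prepared colorimetric broth microdilution panel; agents tested were fluconazole, miconazole, itraconazole, voriconazole and amphotericin B.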

Nakaseomyces glabratus [11] = assay: Antimicrobial activity against Candida glabrata TG172 containing deltacrz1 mutant by colorimetric microdilution method; assay type: functional; summary of the method: as §3
Nakaseomyces glabratus [12] = assay: Antimicrobial activity against calcineurin deltacnb1 mutant containing Candida glabrata TG163 complemented with CNB1 gene by colorimetric microdilution method; assay type: functional; summary of the method: as §3
Nakaseomyces glabratus [13] = assay: Antimicrobial activity against wild type Candida glabrata TG11 by colorimetric microdilution method; assay type: functional; summary of the method: as §3
Nakaseomyces glabratus [14] = assay: Antimicrobial activity against Candida glabrata TG162 containing calcineurin deltacnb1 mutant by colorimetric microdilution method; assay type: functional; summary of the method: as §3
Nakaseomyces glabratus [15] = assay: Antimicrobial activity against deltacrz1 mutant containing Candida glabrata TG173 complemented with CRZ1 gene assessed as reduction in […] cell viability by time kill study; assay type: functional, organism-based
Summary of the method: (§4)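 Time-kill: log-phase cells at 5 × 10^5 CFU/ml in minimal medium with agitation, with or without fluconazole at several concentrations. Total cells counted by hemocytometer, viable cells by plating dilutions on YPD. Read-out is percent viability; mean and SD of three independent experiments.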

Nakaseomyces glabratus [16] = assay: Antimicrobial activity against Candida glabrata TG172 containing deltacrz1 mutant assessed as reduction in […] cell viability by time kill study; assay type: functional, organism-based; summary of the method: as §4
Nakaseomyces glabratus [17] = assay: Fungistatic activity against calcineurin deltacnb1 mutant containing Candida glabrata TG163 complemented with CNB1 gene assessed as reduction in […] cell viability by time kill study; assay type: functional, organism-based; summary of the method: as §4
Nakaseomyces glabratus [18] = assay: Fungicidal activity against Candida glabrata TG162 containing calcineurin deltacnb1 mutant assessed as reduction in […] cell viability by time kill study; assay type: functional, organism-based; summary of the method: as §4
Nakaseomyces glabratus [19] = assay: Fungistatic activity against wild type Candida glabrata TG11 assessed as reduction in […] cell viability by time kill study; assay type: functional, organism-based; summary of the method: as §4

Nc1c(/N=N/c2ccc(-c3ccc(/N=N/c4cc(S(=O)(=O)O)c5ccccc5c4N)cc3)cc2)cc(S(=O)(=O)O)c2ccccc12
growth inhibition (GI) (Nakaseomyces glabratus [1]): Active | growth inhibition (GI) (Nakaseomyces glabratus [2]): Active

O=S(=O)(O)c1cc(Nc2nc(Nc3ccccc3)nc(N(CCO)CCO)n2)ccc1/C=C/c1ccc(Nc2nc(Nc3ccccc3)nc(N(CCO)CCO)n2)cc1S(=O)(=O)O
growth inhibition (GI) (Nakaseomyces glabratus [3]): inactive | growth inhibition (GI) (Nakaseomyces glabratus [4]): Active

CCCCCOc1ccc(-c2cc(-c3ccc(C(=O)N[C@H]4C[C@@H](O)[C@@H](O)NC(=O)[C@@H]5[C@@H](O)[C@@H](C)CN5C(=O)[C@H]([C@H](O)CC(N)=O)NC(=O)[C@H]([C@H](O)[C@@H](O)c5ccc(O)c(OS(=O)(=O)O)c5)NC(=O)[C@@H]5C[C@@H](O)CN5C(=O)[C@H]([C@@H](C)O)NC4=O)cc3)no2)cc1 (X1-[Orn(4R-OH,5R-OH)]T[Hyp][hTyr(3S-OH,4S-OH,3'-OSO3H)][Gln(3R-OH)][Pro(3S-OH,4S-Me)]; lactam 1-C)
growth inhibition (GI) (Nakaseomyces glabratus [5]): inactive | growth inhibition (GI) (Nakaseomyces glabratus [6]): Active | growth inhibition (GI) (Nakaseomyces glabratus [7]): inactive | growth inhibition (GI) (Nakaseomyces glabratus [8]): Active | growth inhibition (GI) (Nakaseomyces glabratus [9]): Active

C[C@@H]1[C@H](O)[C@@H](C)/C=C/C=C/C=C/C=C/C=C/C=C/C=C/[C@H](O[C@@H]2O[C@H](C)[C@@H](O)[C@H](N)[C@@H]2O)C[C@@H]2O[C@](O)(C[C@@H](O)C[C@@H](O)[C@H](O)CC[C@@H](O)C[C@@H](O)CC(=O)O[C@H]1C)C[C@H](O)[C@H]2C(=O)O [AMPHOTERICIN B]
MIC (Nakaseomyces glabratus [10]): 0.5 µg/mL (≈ 0.541 µM) | MIC (Nakaseomyces glabratus [11]): 0.5 µg/mL (≈ 0.541 µM) | MIC (Nakaseomyces glabratus [12]): 0.5 µg/mL (≈ 0.541 µM) | MIC (Nakaseomyces glabratus [13]): 0.5 µg/mL (≈ 0.541 µM) | MIC (Nakaseomyces glabratus [14]): 0.5 µg/mL (≈ 0.541 µM)

OC(Cn1cncn1)(Cn1cncn1)c1ccc(F)cc1F [FLUCONAZOLE]
growth inhibition (GI) (Nakaseomyces glabratus [15]): inactive | growth inhibition (GI) (Nakaseomyces glabratus [16]): inactive | growth inhibition (GI) (Nakaseomyces glabratus [17]): Active | growth inhibition (GI) (Nakaseomyces glabratus [18]): Active | MIC (Nakaseomyces glabratus [10]): 16 µg/mL (≈ 52.2 µM) | MIC (Nakaseomyces glabratus [11]): 32 µg/mL (≈ 104 µM) | MIC (Nakaseomyces glabratus [12]): 16 µg/mL (≈ 52.2 µM) | MIC (Nakaseomyces glabratus [13]): 16 µg/mL (≈ 52.2 µM) | MIC (Nakaseomyces glabratus [14]): 4 µg/mL (≈ 13.1 µM) | growth inhibition (GI) (Nakaseomyces glabratus [19]): Active

CCC(C)n1ncn(-c2ccc(N3CCN(c4ccc(OCC5COC(Cn6cncn6)(c6ccc(Cl)cc6Cl)O5)cc4)CC3)cc2)c1=O (centres undefined) [ITRACONAZOLE]
MIC (Nakaseomyces glabratus [10]): 1 µg/mL (≈ 1.42 µM) | MIC (Nakaseomyces glabratus [11]): 1 µg/mL (≈ 1.42 µM) | MIC (Nakaseomyces glabratus [12]): 2 µg/mL (≈ 2.83 µM) | MIC (Nakaseomyces glabratus [13]): 2 µg/mL (≈ 2.83 µM) | MIC (Nakaseomyces glabratus [14]): 0.5 µg/mL (≈ 0.709 µM)

Clc1ccc(COC(Cn2ccnc2)c2ccc(Cl)cc2Cl)c(Cl)c1 (centres undefined) [MICONAZOLE]
MIC (Nakaseomyces glabratus [10]): 0.5 µg/mL (≈ 1.2 µM) | MIC (Nakaseomyces glabratus [11]): 1 µg/mL (≈ 2.4 µM) | MIC (Nakaseomyces glabratus [12]): 0.5 µg/mL (≈ 1.2 µM) | MIC (Nakaseomyces glabratus [13]): 0.5 µg/mL (≈ 1.2 µM) | MIC (Nakaseomyces glabratus [14]): 0.125 µg/mL (≈ 0.3 µM)

C[C@@H](c1ncncc1F)[C@](O)(Cn1cncn1)c1ccc(F)cc1F [VORICONAZOLE]
MIC (Nakaseomyces glabratus [10]): 0.25 µg/mL (≈ 0.716 µM) | MIC (Nakaseomyces glabratus [11]): 0.5 µg/mL (≈ 1.43 µM) | MIC (Nakaseomyces glabratus [12]): 0.25 µg/mL (≈ 0.716 µM) | MIC (Nakaseomyces glabratus [13]): 0.25 µg/mL (≈ 0.716 µM) | MIC (Nakaseomyces glabratus [14]): 0.125 µg/mL (≈ 0.358 µM)
